From ChEMBL document CHEMBL3352788, “Characterization of selective exosite-binding inhibitors of matrix metalloproteinase 13 that prevent articular cartilage degradation in vitro” (J Med Chem, 2014)

Tests used:
[1] = molecular target: Stromelysin-1 (Homo sapiens) (UniProt P08254); experiment: Inhibition of recombinant human MMP-3 using GRIGFL substrate up to 20 uM
Summary of the method: (§1)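 Outsourced microfluidic protease panel. Compound was preincubated with each protease for 30 min at 25 °C, then peptide substrate was added for 3 h at 25 °C and quenched with SDS/EDTA/iodoacetate. Substrate-to-product conversion was measured on LabChip. Compounds were tested singly in a 12-point 3-fold dilution series, top 20 μM (5 μM for two reference compounds).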

[2] = molecular target: Beta-secretase 1 (Homo sapiens) (UniProt P56817); experiment: Inhibition of recombinant human BACE1 using SEVNLDAEFRKKRR substrate at up to 20 uM after 3 hrs; summary of the method: as §1
Caspase-7 (Homo sapiens) = molecular target: T1, Caspase-7 (Homo sapiens) (UniProt P55210); experiment: Inhibition of recombinant human caspase 7 using DEVDAA substrate at up to 20 uM after 3 hrs; summary of the method: as §1
T1 sequence (whole entry): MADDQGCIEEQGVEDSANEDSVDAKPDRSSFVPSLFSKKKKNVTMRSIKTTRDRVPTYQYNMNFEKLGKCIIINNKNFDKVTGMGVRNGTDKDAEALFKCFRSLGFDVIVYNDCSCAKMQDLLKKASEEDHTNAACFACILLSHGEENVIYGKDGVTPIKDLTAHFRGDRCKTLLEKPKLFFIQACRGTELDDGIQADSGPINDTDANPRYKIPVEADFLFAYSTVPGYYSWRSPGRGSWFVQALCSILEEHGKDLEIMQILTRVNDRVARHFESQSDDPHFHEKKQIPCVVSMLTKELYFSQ

[3] = molecular target: T2, Cathepsin K (Homo sapiens) (UniProt P43235); experiment: Inhibition of recombinant human cathepsin K using HHQKLVFFAE substrate at up to 20 uM after 3 hrs; summary of the method: as §1
T2 sequence (whole entry): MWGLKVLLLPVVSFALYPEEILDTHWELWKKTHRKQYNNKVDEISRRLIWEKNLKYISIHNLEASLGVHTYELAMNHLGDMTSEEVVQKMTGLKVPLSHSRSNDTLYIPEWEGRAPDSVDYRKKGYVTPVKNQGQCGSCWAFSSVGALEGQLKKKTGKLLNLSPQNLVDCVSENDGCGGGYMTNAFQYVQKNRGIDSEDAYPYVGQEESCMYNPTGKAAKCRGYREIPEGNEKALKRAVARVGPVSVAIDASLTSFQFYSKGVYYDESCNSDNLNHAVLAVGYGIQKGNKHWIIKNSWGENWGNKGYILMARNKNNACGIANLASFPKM

[4] = molecular target: Procathepsin L (Homo sapiens) (UniProt P07711); experiment: Inhibition of recombinant human cathepsin L using GGALRAG substrate at up to 20 uM after 3 hrs
Summary of the method: (§2)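 Each protease was preincubated 30 min at 25 °C with compound in its assay buffer. Peptide substrate was then added and the reaction ran 3 h at 25 °C before quenching with SDS/EDTA/iodoacetate. Substrate-to-product conversion (%) was read by microfluidic electrophoresis. Compounds were tested in singlicate as 12-point 3-fold dilutions from 20 μM to 0.1 nM. IC50 was taken as the concentration giving 50% of no-compound control activity.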

[5] = molecular target: Cathepsin S (Homo sapiens) (UniProt P25774); experiment: Inhibition of recombinant human cathepsin S using RTLTAK substrate at up to 20 uM after 3 hrs; summary of the method: as §2
Furin (Homo sapiens) = Furin (Homo sapiens) (UniProt P09958); experiment: Inhibition of recombinant human furin using RRVKRSLD substrate at up to 20 uM after 3 hrs; summary of the method: as §2
[6] = molecular target: Urokinase-type plasminogen activator (Homo sapiens) (UniProt P00749); experiment: Inhibition of recombinant human uPA using GRTSSVEP substrate at up to 20 uM after 3 hrs; summary of the method: as §2
Collagenase 3 = Collagenase 3 (Homo sapiens, UniProt P45452); experiment: Inhibition of full-length recombinant human MMP-13 assessed as bovine type-2 collagen hydrolysis after 22 hrs by fluorescence assay
Cytochrome P450 1A2 = molecular target: T3, Cytochrome P450 1A2 (Homo sapiens, UniProt P05177); experiment: Inhibition of CYP1A2 (unknown origin) using tacrin substrate; assay type: ADME
T3 sequence (P05177 whole entry): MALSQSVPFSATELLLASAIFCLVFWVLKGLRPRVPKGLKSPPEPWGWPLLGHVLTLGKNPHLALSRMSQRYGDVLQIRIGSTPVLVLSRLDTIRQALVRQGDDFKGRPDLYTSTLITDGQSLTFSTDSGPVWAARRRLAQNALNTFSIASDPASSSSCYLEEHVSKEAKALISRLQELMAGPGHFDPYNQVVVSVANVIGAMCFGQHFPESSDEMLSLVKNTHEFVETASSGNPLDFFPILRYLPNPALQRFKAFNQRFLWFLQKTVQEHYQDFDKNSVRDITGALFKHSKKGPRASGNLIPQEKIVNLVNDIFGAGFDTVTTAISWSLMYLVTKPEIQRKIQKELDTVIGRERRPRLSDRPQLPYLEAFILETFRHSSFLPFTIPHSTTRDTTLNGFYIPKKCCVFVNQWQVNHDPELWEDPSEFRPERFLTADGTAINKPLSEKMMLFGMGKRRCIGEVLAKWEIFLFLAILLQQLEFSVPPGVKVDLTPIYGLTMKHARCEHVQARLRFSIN
Summary of the method: (§3)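 Human liver microsomes with probe substrate and an NADPH-regenerating system in 0.1 M potassium phosphate pH 7.4 at 37 °C, run in duplicate. Inhibitor at 0–20 μM (0–2.5 μM for one compound), eight concentrations. Reactions were stopped with acetonitrile/formic acid containing isotope-labelled internal standard, and metabolite area ratios were compared with and without inhibitor. IC50 was taken by linear interpolation between bracketing concentrations.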

Cytochrome P450 2C8 = molecular target: T4, Cytochrome P450 2C8 (Homo sapiens, UniProt P10632); experiment: Inhibition of CYP2C8 (unknown origin) using amodiaquine substrate; assay type: ADME; summary of the method: as §3
T4 sequence (P10632 whole entry): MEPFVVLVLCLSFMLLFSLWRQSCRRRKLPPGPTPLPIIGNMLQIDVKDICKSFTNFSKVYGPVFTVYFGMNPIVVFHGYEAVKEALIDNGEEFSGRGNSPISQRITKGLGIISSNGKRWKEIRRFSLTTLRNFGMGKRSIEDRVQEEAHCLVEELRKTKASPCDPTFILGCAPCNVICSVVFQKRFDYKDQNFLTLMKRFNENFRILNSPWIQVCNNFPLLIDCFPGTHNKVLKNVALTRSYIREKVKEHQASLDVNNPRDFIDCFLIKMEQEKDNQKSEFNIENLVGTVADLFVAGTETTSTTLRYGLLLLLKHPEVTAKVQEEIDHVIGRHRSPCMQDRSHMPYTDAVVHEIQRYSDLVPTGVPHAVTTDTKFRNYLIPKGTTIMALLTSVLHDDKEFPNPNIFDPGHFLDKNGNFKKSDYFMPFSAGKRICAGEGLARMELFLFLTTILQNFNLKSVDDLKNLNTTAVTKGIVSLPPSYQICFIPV

Cytochrome P450 2D6 = Cytochrome P450 2D6 (Homo sapiens, UniProt P10635); experiment: Inhibition of CYP2D6 (unknown origin) using dextromethophan substrate; assay type: ADME; summary of the method: as §3
Cytochrome P450 3A4 = Cytochrome P450 3A4 (Homo sapiens, UniProt P08684); experiment: Inhibition of CYP3A4 (unknown origin) using midazolam substrate; assay type: ADME
Summary of the method: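 Reactions stopped with acetonitrile/0.1% formic acid plus labelled internal standard. Metabolite measured by LC-MS area ratio. IC50 by linear interpolation.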

Sequence of Cytochrome P450 3A4 (P08684 whole entry): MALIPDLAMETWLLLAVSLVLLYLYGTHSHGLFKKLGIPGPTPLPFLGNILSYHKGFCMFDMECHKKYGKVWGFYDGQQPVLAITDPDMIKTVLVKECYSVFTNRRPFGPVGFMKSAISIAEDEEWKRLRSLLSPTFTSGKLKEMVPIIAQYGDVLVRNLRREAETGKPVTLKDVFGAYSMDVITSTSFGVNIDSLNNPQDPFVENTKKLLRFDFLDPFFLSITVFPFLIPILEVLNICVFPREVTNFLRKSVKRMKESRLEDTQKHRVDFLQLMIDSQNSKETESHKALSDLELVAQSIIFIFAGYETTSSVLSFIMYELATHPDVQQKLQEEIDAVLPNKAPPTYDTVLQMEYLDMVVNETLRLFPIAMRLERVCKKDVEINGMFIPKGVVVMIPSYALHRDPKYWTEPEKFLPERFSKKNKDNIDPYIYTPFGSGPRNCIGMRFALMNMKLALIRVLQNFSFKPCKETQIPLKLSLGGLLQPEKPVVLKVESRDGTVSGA
Sequence of Cathepsin S (Homo sapiens) (P25774 115-331 limits assumed): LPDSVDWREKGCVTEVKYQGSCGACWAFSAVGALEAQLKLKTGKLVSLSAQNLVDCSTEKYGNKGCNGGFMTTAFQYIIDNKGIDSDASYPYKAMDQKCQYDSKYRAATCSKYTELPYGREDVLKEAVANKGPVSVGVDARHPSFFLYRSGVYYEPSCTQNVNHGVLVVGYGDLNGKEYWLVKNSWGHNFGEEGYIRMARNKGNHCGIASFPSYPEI
Sequence of Cytochrome P450 2D6 (P10635 whole entry): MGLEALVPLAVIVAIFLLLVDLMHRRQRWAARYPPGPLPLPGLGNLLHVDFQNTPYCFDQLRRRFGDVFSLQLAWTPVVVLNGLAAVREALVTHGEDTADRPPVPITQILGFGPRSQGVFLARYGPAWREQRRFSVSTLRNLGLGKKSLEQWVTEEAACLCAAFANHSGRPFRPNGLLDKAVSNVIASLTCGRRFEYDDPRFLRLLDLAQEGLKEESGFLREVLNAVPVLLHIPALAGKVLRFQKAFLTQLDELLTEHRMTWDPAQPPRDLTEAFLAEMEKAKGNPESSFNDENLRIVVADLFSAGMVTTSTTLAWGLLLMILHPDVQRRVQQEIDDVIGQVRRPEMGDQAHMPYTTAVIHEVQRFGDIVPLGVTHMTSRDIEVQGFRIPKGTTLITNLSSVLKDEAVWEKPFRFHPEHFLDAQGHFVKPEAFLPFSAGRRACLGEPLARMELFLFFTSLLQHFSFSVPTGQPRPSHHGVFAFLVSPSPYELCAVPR
Sequence of Beta-secretase 1 (Homo sapiens) (P56817 whole entry): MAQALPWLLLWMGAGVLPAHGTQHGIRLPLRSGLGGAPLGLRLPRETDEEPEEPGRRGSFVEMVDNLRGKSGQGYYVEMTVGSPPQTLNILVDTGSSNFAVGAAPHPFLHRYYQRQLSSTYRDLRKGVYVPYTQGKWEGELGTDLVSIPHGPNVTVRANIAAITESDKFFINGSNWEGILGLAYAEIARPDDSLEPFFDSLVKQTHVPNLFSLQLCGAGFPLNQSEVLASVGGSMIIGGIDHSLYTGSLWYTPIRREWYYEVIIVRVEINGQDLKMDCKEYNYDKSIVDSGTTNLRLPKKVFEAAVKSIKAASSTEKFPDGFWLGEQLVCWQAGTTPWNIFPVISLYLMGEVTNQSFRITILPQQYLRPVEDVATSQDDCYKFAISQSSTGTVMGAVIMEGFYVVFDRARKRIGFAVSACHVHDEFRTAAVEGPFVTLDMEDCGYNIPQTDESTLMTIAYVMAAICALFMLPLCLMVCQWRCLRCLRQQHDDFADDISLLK
Sequence of Procathepsin L (Homo sapiens) (P07711 114-333 limits assumed): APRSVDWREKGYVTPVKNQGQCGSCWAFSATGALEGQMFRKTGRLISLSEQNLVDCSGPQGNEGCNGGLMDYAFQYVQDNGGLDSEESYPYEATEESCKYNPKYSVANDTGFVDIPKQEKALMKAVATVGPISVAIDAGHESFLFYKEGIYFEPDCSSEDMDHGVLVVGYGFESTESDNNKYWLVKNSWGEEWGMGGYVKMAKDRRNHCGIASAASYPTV
Sequence of Furin (Homo sapiens) (P09958 whole entry): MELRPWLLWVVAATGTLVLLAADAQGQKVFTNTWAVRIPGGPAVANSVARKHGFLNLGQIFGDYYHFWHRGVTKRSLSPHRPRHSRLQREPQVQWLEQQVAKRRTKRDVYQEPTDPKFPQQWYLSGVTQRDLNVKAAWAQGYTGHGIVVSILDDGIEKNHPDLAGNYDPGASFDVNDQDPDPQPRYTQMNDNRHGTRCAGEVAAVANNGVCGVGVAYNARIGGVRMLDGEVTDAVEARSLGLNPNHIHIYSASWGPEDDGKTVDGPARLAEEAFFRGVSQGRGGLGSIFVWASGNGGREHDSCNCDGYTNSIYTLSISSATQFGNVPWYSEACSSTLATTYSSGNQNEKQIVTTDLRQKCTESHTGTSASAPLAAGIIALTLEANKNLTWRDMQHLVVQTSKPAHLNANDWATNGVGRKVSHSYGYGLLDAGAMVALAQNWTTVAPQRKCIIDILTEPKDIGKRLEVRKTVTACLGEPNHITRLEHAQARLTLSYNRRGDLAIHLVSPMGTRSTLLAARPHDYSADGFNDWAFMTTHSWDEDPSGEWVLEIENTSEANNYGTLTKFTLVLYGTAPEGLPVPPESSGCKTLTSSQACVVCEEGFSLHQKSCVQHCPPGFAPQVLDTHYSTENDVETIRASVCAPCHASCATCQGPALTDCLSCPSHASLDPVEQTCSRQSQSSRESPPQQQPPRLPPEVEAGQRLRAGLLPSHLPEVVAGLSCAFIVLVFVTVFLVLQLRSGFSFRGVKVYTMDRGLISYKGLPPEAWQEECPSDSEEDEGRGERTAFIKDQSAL
Sequence of Stromelysin-1 (Homo sapiens) (P08254 100-477 limits assumed): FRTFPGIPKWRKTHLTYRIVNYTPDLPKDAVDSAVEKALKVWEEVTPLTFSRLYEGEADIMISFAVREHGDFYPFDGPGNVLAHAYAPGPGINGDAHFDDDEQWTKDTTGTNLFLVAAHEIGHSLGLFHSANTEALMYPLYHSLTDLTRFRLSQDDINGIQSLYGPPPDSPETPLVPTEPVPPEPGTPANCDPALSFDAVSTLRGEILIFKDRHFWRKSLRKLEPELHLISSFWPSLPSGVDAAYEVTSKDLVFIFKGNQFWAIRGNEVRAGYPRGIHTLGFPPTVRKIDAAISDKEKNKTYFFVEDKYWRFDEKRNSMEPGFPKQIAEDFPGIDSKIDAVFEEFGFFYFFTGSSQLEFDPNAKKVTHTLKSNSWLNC

Compound	inhibition [1]	inhibition [2]	inhibition (Caspase-7 (Homo sapiens))	inhibition [3]	inhibition [4]	inhibition [5]	inhibition (Furin (Homo sapiens))	inhibition [6]	inhibition (Collagenase 3)	IC50 (Cytochrome P450 1A2)	IC50 (Cytochrome P450 2C8)	IC50 (Cytochrome P450 2D6)	IC50 (Cytochrome P450 3A4)	IC50 (Collagenase 3)
Cc1ccc(CSc2nc(O)c3c(n2)CCC3)cc1	> 10%	< 10%	< 10%	20%	< 10%	< 10%	< 10%	< 10%	Dose-dependent effect					
Cc1cc(CNC(=O)c2cc(C(=O)NCc3ccc(F)c(C)c3)ncn2)ccc1F										> 20 µM	> 20 µM	> 20 µM		
COC(=O)c1ccc(CSc2nc3c(c(=O)[nH]2)CCC3)cc1	> 10%	< 10%	< 10%	< 10%	< 10%	< 10%	< 10%	< 10%		> 20 µM	> 20 µM	> 20 µM	> 20 µM	2.3 µM
Oc1nc(SCc2ccc(Cl)cc2)nc2c1CCC2	> 10%	< 10%	< 10%	< 10%	< 10%	< 10%	< 10%	< 10%	Dose-dependent effect	8.6 µM	> 20 µM	> 20 µM	> 20 µM	0.7 µM
Cn1c(=O)n(Cc2ccc(C(=O)O)cc2)c(=O)c2cc(C#CCc3ccccc3)ccc21										> 2.5 µM	> 2.5 µM	> 2.5 µM	> 2.5 µM	
